According to ChEMBL document CHEMBL3351414, “Novel 9'-substituted-noscapines: synthesis with Suzuki cross-coupling, structure elucidation and biological evaluation” (Eur J Med Chem, 2014):
The source made the active and inactive calls. No cut-off for these calls is given here.

Columns and labels:
[1] = Antiproliferative activity against human SEM cells assessed as reduction in cell viability after 72 hrs by MTT assay; type: functional, cell-based
In short: (§1)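 Cells kept in RPMI-1640 (Jurkat, SEM, RS4;11) or DMEM (A549, HeLa, IGROV-1, HT-29) with 10% FBS plus penicillin/streptomycin. 8×10^3 cells per well were left 18 h at 37 °C in 5% CO2. Medium was then replaced with fresh medium holding graded compound concentrations from 10 mM DMSO stocks. Cells were incubated 72 h and viability read by MTT. IC50 is the mean ± SEM from dose–response curves of at least three independent experiments.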

[2] = tested on: PBL; test: Cytotoxicity against PHA-stimulated human PBLs assessed as reduction in cell growth; type: cell-based
In short: (§2)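 Peripheral blood lymphocytes from healthy donors, tested either resting (no PHA) or PHA-stimulated. Value is the concentration reducing cell growth by 50%, mean ± SEM of three separate experiments.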

[3] = tested on: PBL; test: Cytotoxicity against resting human PBLs assessed as reduction in cell growth; type: cell-based; in short: as §2
[4] = tested on: LoVo; test: Antiproliferative activity against human LoVo cells assessed as reduction in cell viability after 72 hrs by MTT assay; type: functional, cell-based
[5] = tested on: CCRF-CEM; test: Antiproliferative activity against human CEM cells assessed as reduction in cell viability after 72 hrs by MTT assay; type: functional, cell-based
[6] = Antiproliferative activity against human RS4:11 cells assessed as reduction in cell viability after 72 hrs by MTT assay; type: functional, cell-based; conditions: RS4-11, 72 h; in short: as §1
[7] = tested on: HeLa; test: Antiproliferative activity against human HeLa cells assessed as reduction in cell viability after 72 hrs by MTT assay; type: functional, cell-based; in short: as §1
[8] = tested on: HT-29; test: Antiproliferative activity against human HT-29 cells assessed as reduction in cell viability after 72 hrs by MTT assay; type: functional, cell-based; conditions: HT-29, 72 h; in short: as §1
[9] = tested on: IGROV-1; test: Antiproliferative activity against human IGROV1 cells assessed as reduction in cell viability after 72 hrs by MTT assay; type: functional, cell-based; conditions: IGROV-1, 72 h; in short: as §1
[10] = tested on: A549; test: Antiproliferative activity against human A549 cells assessed as reduction in cell viability after 72 hrs by MTT assay; type: functional, cell-based; conditions: A549, 72 h; in short: as §1
[11] = tested on: Jurkat; test: Antiproliferative activity against human Jurkat cells assessed as reduction in cell viability after 72 hrs by MTT assay; type: functional, cell-based; in short: as §1
[12] = tested on: HeLa; test: Effect on PCM1 protein in human HeLa cells assessed as accumulation of pericentriolar material at 25 uM after 24 hrs by immunofluorescence microscopy; type: functional, cell-based
In short: (§3)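 After 24 h at 25 µM, HeLa cells were stained with anti-PCM1 and Alexa-conjugated secondary antibody, with phalloidin-tetramethylrhodamine B for actin and DAPI for nuclei. Cells were imaged by confocal microscopy at 60×.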

[13] = tested on: CA46; test: Cell cycle arrest in human CA46 cells assessed as reduction in mitotic index by Giemsa staining method relative to control; type: functional; parameters: scale not given: the % may be the effect or the level left
In short: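 CA46 Burkitt lymphoma cells grown in RPMI 1640 with 17% FBS and 2 mM L-glutamine at 37 °C, 5% CO2, treated 16 h. Cells were swollen 10 min in half-strength PBS, fixed in 0.5% acetic acid–1.5% ethanol, then spread from 25% acetic acid/75% ethanol. Slides were Giemsa-stained. Mitotic cells were those with condensed chromosomes and no nuclear membrane, with ≥200 cells counted per condition.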

[14] = tested on: CA46; test: Cell cycle arrest in human CA46 cells assessed as accumulation at G2/M phase at 5 times IC50 by flow cytometry; type: functional
[15] = tested on: HeLa; test: Effect on cell morphology in human HeLa cells at 25 uM after 24 hrs using phalloidin staining by confocal microscopy; type: functional, cell-based; in short: as §3
[16] = tested on: Jurkat; test: Cell cycle arrest in human Jurkat cells assessed as accumulation at G2/M phase after 24 hrs by flow cytometry; type: functional, cell-based
In short: (§4)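 5×10^5 HeLa or Jurkat cells exposed to graded compound concentrations for 24 h. Cells were fixed in ice-cold 70% ethanol, lysed with RNase A/0.1% Triton X-100 buffer and stained with propidium iodide. DNA content was read by flow cytometry. Phase percentages are mean ± SEM of three independent experiments.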

[17] = tested on: HeLa; test: Effect on cell morphology in human HeLa cells assessed as disorganization of actin filament at 25 uM after 24 hrs by confocal microscopy relative to control; type: functional, cell-based; in short: as §3
[18] = tested on: HeLa; test: Cell cycle arrest in human HeLa cells assessed as accumulation at G2/M phase at 10 to 25 uM after 24 hrs by flow cytometry; type: functional, cell-based; in short: as §4
[19] = target: T1, Tubulin (Bos taurus, UniProt Q6B856+Q862L2+Q862F3); test: Inhibition of bovine brain tubulin assessed as rate of assembly preincubated for 15 mins by turbidimetry
In short: (§5)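 Bovine brain tubulin at 10 µM (1.0 mg/mL) in 0.8 M monosodium glutamate pH 6.6 with 4% DMSO and varying compound was preincubated 15 min at 30 °C, then chilled. GTP was added to 0.4 mM final and the temperature jumped from 0 to 30 °C. Turbidity was followed at 350 nm, scoring either maximum rate or extent of assembly at 20 min.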

[20] = tested on: HeLa; test: Cell cycle arrest in human HeLa cells assessed as accumulation at G2/M phase at 25 uM after 24 hrs by flow cytometry; type: functional; in short: as §4
[21] = tested on: HeLa; test: Disruption of microtubule network in human HeLa cells assessed as induction of spherical morphology at 25 uM after 24 hrs by immunofluorescence microscopy; type: cell-based
In short: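 HeLa cells exposed 24 h at 25 µM, fixed in cold 4% formaldehyde for 15 min, and stained with anti-β-tubulin plus Alexa-conjugated secondary antibody, with DAPI counterstain. Cells were imaged by confocal microscopy.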

[22] = tested on: Jurkat; test: Cell cycle arrest in human Jurkat cells assessed as accumulation at G2/M phase at 10 to 25 uM after 24 hrs by flow cytometry; type: functional, cell-based; in short: as §4
[23] = tested on: CA46; test: Antiproliferative activity against human CA46 cells assessed as reduction in cell viability after 72 hrs by MTT assay; type: functional, cell-based; conditions: CA46, 72 h
[24] = target: T1, Tubulin; test: Inhibition of bovine brain tubulin assessed as extent of assembly preincubated for 15 mins by turbidimetry; in short: as §5
[25] = tested on: HeLa; test: Cell cycle arrest in human HeLa cells assessed as accumulation at G2/M phase after 24 hrs by flow cytometry; type: functional, cell-based; in short: as §4
[26] = target: Tubulin (Bos taurus) (UniProt Q6B856+Q862L2+Q862F3); test: Displacement of [3H]colchicine from bovine brain tubulin at 500 uM after 10 mins by liquid scintillation counting
[27] = target: T1, Tubulin; test: Displacement of [3H]colchicine from bovine brain tubulin assessed as rate of assembly after 10 mins by liquid scintillation counting

IC50 [4] | IC50 [5] | IC50 [7] | IC50 [8] | IC50 [10] | IC50 [11] | IC50 [19] | IC50 [24] | inhibition [26] | SMILES | IC50 [1] | IC50 [2] | IC50 [3] | IC50 [6] | IC50 [9] | Activity [13] | Activity [14] | also measured
60.3 µM | 23.3 µM | 27.4 µM | 58.5 µM | 48.1 µM | 20 µM | – | – | – | COc1ccc2c(c1OC)C(=O)O[C@@H]2[C@H]1c2c(c(-c3ccc4ccccc4c3)c3c(c2OC)OCO3)CCN1C | 8.4 µM | > 200 µM | > 200 µM | 30.8 µM | 67 µM | – | – | –
29.4 µM | 22.3 µM | 8.9 µM | 36.1 µM | > 100 µM | – | 170 µM | > 400 µM | 38% | COc1cccc(-c2c3c(c(OC)c4c2OCO4)[C@H]([C@H]2OC(=O)c4c2ccc(OC)c4OC)N(C)CC3)c1 | 13 µM | > 200 µM | > 200 µM | 7.1 µM | 57.2 µM | 28% | >80% | Activity [12]: Active; Activity [15]: Active; Activity [16]: Dose-dependent effect; Activity [17]: Active; Activity [18]: Active; Activity [20]: >80%; Activity [21]: 70%; Activity [22]: Active; IC50 [23]: 20 µM; Activity [25]: Dose-dependent effect
57.1 µM | 6.9 µM | 30.8 µM | 72.7 µM | 59.7 µM | 33.6 µM | > 400 µM | > 400 µM | 13% | COc1ccccc1-c1c2c(c(OC)c3c1OCO3)[C@H]([C@H]1OC(=O)c3c1ccc(OC)c3OC)N(C)CC2 | 22.2 µM | 42.4 µM | > 200 µM | 13.8 µM | 90.9 µM | – | – | IC50 [27]: > 400 µM
– | – | – | – | – | – | – | – | – | COc1ccc(/C=C\c2cc(OC)c(OC)c(OC)c2)cc1O [COMBRETASTATIN A4] | – | – | – | – | – | 46% | >80% | –
